Reference: ChEMBL document CHEMBL4351006, “A new exploration towards aminothiazolquinolone oximes as potentially multi-targeting antibacterial agents: Design, synthesis and evaluation acting on microbes, DNA, HSA and topoisomerase IV” (Eur J Med Chem, 2019)
Converted amounts (≈) assume the structure as drawn.

What was measured:
[1] = tested on: Aspergillus fumigatus; assay: Antifungal activity against Aspergillus fumigatus assessed as reduction in fungal cell viability incubated for 24 hrs by two fold serial dilution method; assay type: functional
How it was run: (§1)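 Broth two-fold serial dilution run to CLSI guidelines. Chloromycin, norfloxacin and fluconazole served as reference drugs.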

[2] = tested on: Candida parapsilosis; assay: Antifungal activity against Candida parapsilosis ATCC 22019 assessed as reduction in fungal cell viability incubated for 24 hrs by two fold serial dilution method; conditions: Lodderomyces parapsilosis, ATCC 22019, 24 h
[3] = tested on: Acinetobacter baumannii; assay: Antibacterial activity against Acinetobacter baumannii assessed as reduction in bacterial cell viability incubated for 24 hrs by two fold serial dilution method; assay type: functional; how it was run: as §1
[4] = tested on: Candida albicans; assay: Antifungal activity against Candida albicans ATCC 90023 assessed as reduction in fungal cell viability incubated for 24 hrs by two fold serial dilution method; assay type: functional; conditions: ATCC 90023, 24 h; how it was run: as §1
[5] = tested on: Pseudomonas aeruginosa; assay: Antibacterial activity against Pseudomonas aeruginosa assessed as reduction in bacterial cell viability incubated for 24 hrs by two fold serial dilution method; assay type: functional; how it was run: as §1
[6] = tested on: Staphylococcus aureus; assay: Antibacterial activity against Staphylococcus aureus ATCC 25923 assessed as reduction in bacterial cell viability incubated for 24 hrs by two fold serial dilution method; assay type: functional; conditions: ATCC 25923, 24 h; how it was run: as §1
[7] = tested on: Staphylococcus aureus; assay: Antibacterial activity against Staphylococcus aureus ATCC 29213 assessed as reduction in bacterial cell viability incubated for 24 hrs by two fold serial dilution method; assay type: functional; conditions: ATCC 29213, 24 h; how it was run: as §1
[8] = tested on: Escherichia coli; assay: Antibacterial activity against Escherichia coli ATCC 25922 assessed as reduction in bacterial cell viability incubated for 24 hrs by two fold serial dilution method; assay type: functional; conditions: ATCC 25922, 24 h; how it was run: as §1
[9] = tested on: Candida tropicalis; assay: Antifungal activity against Candida tropicalis assessed as reduction in fungal cell viability incubated for 24 hrs by two fold serial dilution method; assay type: functional; how it was run: as §1
[10] = tested on: Pseudomonas aeruginosa; assay: Antibacterial activity against Pseudomonas aeruginosa ATCC 27853 assessed as reduction in bacterial cell viability incubated for 24 hrs by two fold serial dilution method; assay type: functional; conditions: ATCC 27853, 24 h; how it was run: as §1
[11] = tested on: Staphylococcus aureus; assay: Antibacterial activity against methicillin resistant Staphylococcus aureus N315 assessed as reduction in bacterial cell viability incubated for 24 hrs by two fold serial dilution method; assay type: functional; conditions: N315, 24 h
How it was run: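 MIC by two-fold serial dilution following CLSI, with chloromycin and norfloxacin as reference drugs.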

[12] = tested on: Escherichia coli; assay: Antibacterial activity against Escherichia coli assessed as reduction in bacterial cell viability incubated for 24 hrs by two fold serial dilution method; assay type: functional; how it was run: as §1
[13] = tested on: Candida albicans; assay: Antifungal activity against Candida albicans assessed as reduction in fungal cell viability incubated for 24 hrs by two fold serial dilution method; assay type: functional; how it was run: as §1
[14] = tested on: Klebsiella pneumoniae; assay: Antibacterial activity against Klebsiella pneumoniae assessed as reduction in bacterial cell viability incubated for 24 hrs by two fold serial dilution method; assay type: functional; how it was run: as §1
[15] = tested on: Staphylococcus aureus; assay: Antibacterial activity against Staphylococcus aureus assessed as reduction in bacterial cell viability incubated for 24 hrs by two fold serial dilution method; assay type: functional; how it was run: as §1
[16] = tested on: Enterococcus faecalis; assay: Antibacterial activity against Enterococcus faecalis assessed as reduction in bacterial cell viability incubated for 24 hrs by two fold serial dilution method; assay type: functional; how it was run: as §1
[17] = tested on: Staphylococcus aureus; assay: Antibacterial activity against methicillin resistant Staphylococcus aureus assessed as fold change after 16 serial passages at 0.5 times of MIC incubated for 12 hrs by sequential passaging method; assay type: functional

Structure (SMILES)	MIC [1]	MIC [2]	MIC [3]	MIC [4]	MIC [5]	MIC [6]	MIC [7]	MIC [8]	MIC [9]	MIC [10]	MIC [11]	MIC [12]	MIC [13]	MIC [14]	MIC [15]	MIC [16]	fold change (FC) [17]
CCn1cc(-c2csc(N)n2)c(=O)c2cc(F)c(N3CCN(C/C(=N/OC)c4ccc(Cl)cc4Cl)CC3)cc21	434 µM (≈ 256 µg/mL)	217 µM (≈ 128 µg/mL)	54 µM (≈ 31.8 µg/mL)	217 µM (≈ 128 µg/mL)	217 µM (≈ 128 µg/mL)	54 µM (≈ 31.8 µg/mL)	217 µM (≈ 128 µg/mL)	869 µM (≈ 512 µg/mL)	54 µM (≈ 31.8 µg/mL)	217 µM (≈ 128 µg/mL)	434 µM (≈ 256 µg/mL)	109 µM (≈ 64.3 µg/mL)	434 µM (≈ 256 µg/mL)	217 µM (≈ 128 µg/mL)	217 µM (≈ 128 µg/mL)	434 µM (≈ 256 µg/mL)	
CCn1cc(-c2csc(N)n2)c(=O)c2cc(N3CCN(C/C(=N/OC)c4ccc(F)cc4)CC3)c(Cl)cc21	29 µM (≈ 16.1 µg/mL)	58 µM (≈ 32.2 µg/mL)	115 µM (≈ 63.8 µg/mL)	58 µM (≈ 32.2 µg/mL)	461 µM (≈ 256 µg/mL)	58 µM (≈ 32.2 µg/mL)	58 µM (≈ 32.2 µg/mL)	58 µM (≈ 32.2 µg/mL)	58 µM (≈ 32.2 µg/mL)	58 µM (≈ 32.2 µg/mL)	14 µM (≈ 7.77 µg/mL)	14 µM (≈ 7.77 µg/mL)	231 µM (≈ 128 µg/mL)	231 µM (≈ 128 µg/mL)	29 µM (≈ 16.1 µg/mL)	58 µM (≈ 32.2 µg/mL)	
CCn1cc(-c2csc(N)n2)c(=O)c2cc(F)c(N3CCN(C/C(=N/OC)c4ccc(F)cc4F)CC3)cc21	460 µM (≈ 256 µg/mL)	920 µM (≈ 512 µg/mL)	460 µM (≈ 256 µg/mL)	460 µM (≈ 256 µg/mL)	460 µM (≈ 256 µg/mL)	460 µM (≈ 256 µg/mL)	460 µM (≈ 256 µg/mL)	460 µM (≈ 256 µg/mL)	460 µM (≈ 256 µg/mL)	460 µM (≈ 256 µg/mL)	230 µM (≈ 128 µg/mL)	460 µM (≈ 256 µg/mL)	920 µM (≈ 512 µg/mL)	460 µM (≈ 256 µg/mL)	460 µM (≈ 256 µg/mL)	460 µM (≈ 256 µg/mL)	
CCn1cc(C(=O)O)c(=O)c2cc(F)c(N3CCNCC3)cc21 [NORFLOXACIN]			25 µM (≈ 7.98 µg/mL)		6 µM (≈ 1.92 µg/mL)	3 µM (≈ 0.958 µg/mL)	3 µM (≈ 0.958 µg/mL)	25 µM (≈ 7.98 µg/mL)		2 µM (≈ 0.639 µg/mL)	25 µM (≈ 7.98 µg/mL)	50 µM (≈ 16 µg/mL)		13 µM (≈ 4.15 µg/mL)	6 µM (≈ 1.92 µg/mL)	13 µM (≈ 4.15 µg/mL)	16
CCn1cc(-c2csc(N)n2)c(=O)c2cc(N3CCN(C/C(=N/OC)c4ccc(Cl)cc4)CC3)c(Cl)cc21	448 µM (≈ 256 µg/mL)	448 µM (≈ 256 µg/mL)	448 µM (≈ 256 µg/mL)	224 µM (≈ 128 µg/mL)	448 µM (≈ 256 µg/mL)	224 µM (≈ 128 µg/mL)	224 µM (≈ 128 µg/mL)	448 µM (≈ 256 µg/mL)	448 µM (≈ 256 µg/mL)	448 µM (≈ 256 µg/mL)	224 µM (≈ 128 µg/mL)	448 µM (≈ 256 µg/mL)	448 µM (≈ 256 µg/mL)	448 µM (≈ 256 µg/mL)	224 µM (≈ 128 µg/mL)	448 µM (≈ 256 µg/mL)	
